Results pooled from the literature.
Lines come from different studies, so protocols differ.
Target: Serine/threonine-protein kinase TBK1 (TBK1, Homo sapiens, UniProt Q9UHD2)
Sequence (Q9UHD2 1-729, as in one of the studies): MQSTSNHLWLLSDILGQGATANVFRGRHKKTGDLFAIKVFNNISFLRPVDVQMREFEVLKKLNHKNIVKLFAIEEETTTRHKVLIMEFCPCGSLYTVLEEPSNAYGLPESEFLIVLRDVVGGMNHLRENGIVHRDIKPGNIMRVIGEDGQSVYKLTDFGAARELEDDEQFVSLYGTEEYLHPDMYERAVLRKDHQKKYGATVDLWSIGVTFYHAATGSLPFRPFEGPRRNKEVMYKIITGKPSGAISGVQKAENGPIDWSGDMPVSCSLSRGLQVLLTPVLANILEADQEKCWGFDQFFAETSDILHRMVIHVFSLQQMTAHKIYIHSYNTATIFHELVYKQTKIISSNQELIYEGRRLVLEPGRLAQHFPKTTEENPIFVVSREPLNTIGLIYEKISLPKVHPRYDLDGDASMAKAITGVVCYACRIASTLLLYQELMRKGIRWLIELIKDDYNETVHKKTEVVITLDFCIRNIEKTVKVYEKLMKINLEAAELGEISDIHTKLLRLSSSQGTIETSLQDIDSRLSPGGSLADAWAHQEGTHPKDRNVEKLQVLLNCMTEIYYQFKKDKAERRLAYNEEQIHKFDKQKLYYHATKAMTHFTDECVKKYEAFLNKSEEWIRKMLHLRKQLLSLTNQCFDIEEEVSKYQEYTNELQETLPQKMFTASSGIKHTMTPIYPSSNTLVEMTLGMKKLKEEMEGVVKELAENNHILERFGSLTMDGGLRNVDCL

Compound	effect on	method	concentration	remaining binding [%]
O=C(c1ccc(Nc2ncc(Cl)c(-c3ccc(Cl)s3)n2)cc1)N1CCC(N2CCCC2)CC1	binding	competition with immobilised ligand	1 µM	0
COc1ccc2c(c1)O[C@H](c1ccc(OC)c(OC)c1)C[C@@H]2NC(=O)C1(c2ccc3c(c2)OC(F)(F)O3)CC1	cell-free assay	competition with immobilised ligand	1 µM	99
N[C@@H]1CCN(c2nccc(-c3cnn4ncccc34)n2)C1	binding	–	1 µM	97
CCN1CCN(Cc2ccc(C(=O)Nc3ccc(C)c(Oc4ccc5c(c4)CC(=O)N5)c3)cc2C(F)(F)F)CC1	binding	competition with immobilised ligand	1 µM	50
O=C(O)[C@@H]1[C@@H](Cn2nnc3ccccc3c2=O)CC[C@H]1C(=O)c1ccc(OCCC2CCOCC2)cc1	cell-free assay	competition with immobilised ligand	1 µM	100
c1cnn2ncc(-c3ccnc(N4CCC45COC5)n3)c2c1	binding	–	1 µM	41
CC(=O)N1CCC(c2ccc(C(=O)NC(=N)N)cc2C(F)(F)F)CC1	cell-free assay	competition with immobilised ligand	1 µM	100
COc1cnc(Nc2cccc(S(N)(=O)=O)c2)nc1N1CCN(c2ccccc2)C(=O)C1	binding	competition with immobilised ligand	1 µM	61
O=C(c1ccc(Nc2nccc(-c3cc4ccccc4s3)n2)cc1)N1CCC(N2CCCC2)CC1	binding	competition with immobilised ligand	1 µM	27
C=CC(=O)N1CCC(C(=O)NCC(=O)N2CCN(c3nc(-c4cnc(N)nc4C(F)F)nc(N4CCOCC4)n3)CC2)CC1	binding	competition with immobilised ligand	1 µM	91
Cc1cnn2ncc(-c3ccnc(N(C)C)n3)c2c1	binding	–	1 µM	82
COc1cnc(Nc2cccc(S(N)(=O)=O)c2)nc1N1CCN(c2ccccc2)CC1	binding	competition with immobilised ligand	1 µM	61
C[C@@H](c1ccc(-n2cnc3c(N)ncnc32)cc1)N1CCc2nn(C)c(Cc3ccccc3)c2C1=O	binding	competition with immobilised ligand	0.1 µM	98
CC1=C(C#N)C(c2ccc3c(c2)c(NC(=O)c2ccccc2C)nn3C)C(C#N)=C(C)N1	cell-free assay	competition with immobilised ligand	1 µM	69
O=C(NCCCN1CCOCC1)c1ccc(Nc2ncc(Cl)c(-c3ccc(Cl)s3)n2)cc1	binding	competition with immobilised ligand	1 µM	23
CN(c1nccc(-c2cnn3ncccc23)n1)C1CC1	binding	–	1 µM	100
O=C(Nc1c[nH]nc1C(=O)NC1CCNCC1)c1cc(F)cc(F)c1	binding	competition with immobilised ligand	1 µM	100
COc1cccc(CNC(=O)c2nc3scc(COCc4ccc(C(=O)O)cc4)c3c(=O)[nH]2)c1	cell-free assay	competition with immobilised ligand	1 µM	94
CN(C)c1ncc(F)c(-c2cnn3ncccc23)n1	binding	–	1 µM	86
CC(C)(O)c1cncc(-c2nc3ccc(F)cc3n2C2CC2)c1	cell-free assay	competition with immobilised ligand	1 µM	72
C[C@@H]1CCN(c2nccc(-c3cnn4ncccc34)n2)C1	binding	–	1 µM	63
